Compounds with a hit are over-represented: about 3% of the library has one in this group of screens.
RAM inhibit – yeast RAM network inhibition; S. cerevisiae dse1pr::URA3 reporter, 5-FOA growth OD615, 2 d; analog-sensitive cbk1-as2 kinase mutant strain; inhibition, % at 50 µM; 190,000 compounds, 1.8% hits;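 active means inhibition above a set limit, 3 SD over mean compound inhibition, cut at about 8.4% in these data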;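 further: 0% = DMSO-only wells with no growth and 100% = 10 µM 1-NA-PP1 full growth; inhibition rescues growth on 5-FOA so higher OD means more RAM inhibition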
Insulin prom inh – TRM-6 insulin promoter activity inhibition. AID 1273. inhibition, % at 2 µM. 130,000 compounds, 0.9% hits. TRM-6 cells, insulin promoter-eGFP reporter, imaging; reporter expression induced with tamoxifen;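 active means inhibition above the mean plus 3 SD, with well images judged a real hit on visual review, cut at about 60% in these data, passing the limit was not always enough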
Ins promoter up – MIN6 insulin promoter up-regulation | MIN6 insulin promoter-GFP reporter, high-content imaging; active compounds read high | z-score at 5 µM | 190,000 compounds, 0.3% hits;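 active means z-score above 3 at 5 µM with at least 500 cells counted in the well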
BB579 growth dn – yeast BB579 growth reduction in restrictive medium; S. cerevisiae BB579 growth, OD615, 48 h; inhibition, % at 10 µM; 140,000 compounds, 0.51% hits;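 active means inhibition above a set limit, 3 SD over the mean compound inhibition, cut at about 44% in these data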
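Assay system: S. cerevisiae DeaD strain BB579 yeast. Medium: CSMM-D restrictive synthetic medium containing dextrose (glucose). Times: 4 h cell preincubation, 48 h compound exposure, 30 °C humidified. Signal: OD615 turbidity measurement. Benchmarks: positive control amphotericin B 10 µg/mL.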
Yeast lifespan up – yeast lifespan extension; S. cerevisiae growth with nicotinamide, OD615; deaD strain in restrictive glucose medium; inhibition of the nicotinamide effect, % at 10 µM; 130,000 compounds, 0.68% hits;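 active means inhibition above a set limit, placed 3 SD over the median of all compounds, cut at about 26% in these data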;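 further: 0% = nicotinamide-treated wells and 100% = cells grown without nicotinamide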
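Buffer or medium: CSMM-D glucose medium, restrictive; test system: modified budding yeast, DeaD strain; compound: single dose 10 µM compound, 0.25% DMSO; schedule: culture preincubation 4 h, compound exposure 48 h, both 30 °C; detection: optical density (absorbance) at 615 nm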
RAM 5-FOA – RAM network inhibition, efflux-deficient strain. shares compounds with RAM inhibit. S. cerevisiae efflux-deficient reporter strain, 5-FOA growth OD615, 2 days. max inhibition, %. 1,200 tested, under 10 active; call rule not given here;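 further: plate controls were vehicle for no effect and reference inhibitor for full effect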
An asterisk follows results filed as active.

Screening COc1cc2c(=O)n(Cc3ccco3)c(=O)n(CC(=O)c3ccc(Br)cc3)c2cc1OC returned RAM inhibit 12*, Insulin prom inh -3, Ins promoter up -1.6, BB579 growth dn -66, Yeast lifespan up -8 and RAM 5-FOA 2.
O=C(NCc1ccccc1)c1ccccc1C(=O)c1ncc[nH]1 was read as RAM inhibit 0.
C=CCn1c(C)cc(C(=O)COC(=O)/C=C/c2cccc(OC)c2)c1C was read as RAM inhibit 20*, Insulin prom inh 12, Ins promoter up 1.1 and RAM 5-FOA 5.
Cc1ccc(-c2c(C)sc3ncn(CC(=O)N4CCOCC4)c(=O)c23)cc1C was read as Ins promoter up -0.59.
CC(=O)NC(CC(=O)OCC(=O)c1c(N)n(C)c(=O)n(C)c1=O)c1ccccc1 (stereo not given) was read as RAM inhibit 1 and Ins promoter up -0.61.
CC(C)Cn1c(N)c(-c2nc(C(C)C)c(C(=O)c3ccccc3F)s2)c(=O)n(C)c1=O was read as RAM inhibit 12*, Ins promoter up -0.83 and RAM 5-FOA 2.
Screening COc1ccc(N=C2CC(C)(C)CC(=O)/C2=C(/O)c2ccccc2)cc1 returned RAM inhibit 1 and Ins promoter up -0.82.
`Cc1ccc(C(=O)CC(=O)c2ccc(C(C)(C)C)cc2)cc1` gave RAM inhibit 20*, Ins promoter up 0.15 and RAM 5-FOA 8.
For CCC1CCCCN1C(=O)c1ccc(OC2CCN(C(=O)C3CC3)CC2)cc1 (stereo not given) the results were RAM inhibit 0 and Ins promoter up -0.66.
For CCOc1ccc2[nH]c(=O)c(CN(CCc3ccccc3)C(=O)N3CCCC3)cc2c1 the results were RAM inhibit 3, Insulin prom inh -20, Ins promoter up 0.03, BB579 growth dn -26 and Yeast lifespan up -20.
`COc1ccc(Cc2c(O)nc(SCC(=O)NC(C)(C)C)[nH]c2=O)cc1` gave RAM inhibit 0, Insulin prom inh -7 and Ins promoter up -0.29.
For Cc1cc(C)cc(NC(=O)CSc2nnc(-c3ccc(S(=O)(=O)N4CCCC4)cc3)o2)c1 the results were RAM inhibit -1, Ins promoter up -0.66, BB579 growth dn 5 and Yeast lifespan up -9.
For Cc1ccc(C)c(NC(=O)CN(C)S(=O)(=O)c2cccc3cccnc23)c1 the results were Ins promoter up -0.88.
For COc1ccccc1-n1c(SCC(=O)OC(C)C)nc2cccnc21 the results were Ins promoter up 0.39.
For O=C(OCc1ccccc1F)c1ccc2c(c1)-c1ccccc1C2=O the results were RAM inhibit 13*, Ins promoter up -0.34, BB579 growth dn -21, Yeast lifespan up -10 and RAM 5-FOA 3.
`CC(C)C(=O)Nc1ccc(C(=O)NNC(=S)NC(=O)c2ccccc2[N+](=O)[O-])cc1` gave RAM inhibit 1 and Ins promoter up 0.35.
For COc1ccc(/C=C/C(=O)c2ccc(OC)cc2OC)c(OC)c1 the results were RAM inhibit 14*, Ins promoter up 0.42 and RAM 5-FOA 2.
Cc1ccc(Cl)cc1N1CCN(S(=O)(=O)c2ccc3[nH]c(=O)c(=O)[nH]c3c2)CC1 was read as RAM inhibit 12*, Insulin prom inh 5 and RAM 5-FOA 2.
`COCCCNC(=O)CN(CCc1ccccc1)S(=O)(=O)c1ccc(C)cc1` gave RAM inhibit 1 and Ins promoter up 0.76.
CC(=C1C(=O)c2ccccc2C1=O)N1CCN(Cc2ccccc2)CC1 was read as RAM inhibit -1, Insulin prom inh -26, Ins promoter up 0.64, BB579 growth dn -37 and Yeast lifespan up 37.

Screens deposited in PubChem by several laboratories.
